According to ChEMBL document CHEMBL2331274, “SAR based design of nicotinamides as a novel class of androgen receptor antagonists for prostate cancer” (J Med Chem, 2013):
Activity calls are given as the source filed them. The rule behind the calls is not given here.

Columns and labels:
[1] = molecular target: T1, Androgen receptor (Mus musculus) (UniProt P19091); assay: Antagonist activity against mouse androgen receptor assessed as reduction of 10 nM DHT-induced transcriptional activity at 10 uM after 24 hrs by cell-based luciferase reporter gene assay relative to control
T1 sequence (whole entry): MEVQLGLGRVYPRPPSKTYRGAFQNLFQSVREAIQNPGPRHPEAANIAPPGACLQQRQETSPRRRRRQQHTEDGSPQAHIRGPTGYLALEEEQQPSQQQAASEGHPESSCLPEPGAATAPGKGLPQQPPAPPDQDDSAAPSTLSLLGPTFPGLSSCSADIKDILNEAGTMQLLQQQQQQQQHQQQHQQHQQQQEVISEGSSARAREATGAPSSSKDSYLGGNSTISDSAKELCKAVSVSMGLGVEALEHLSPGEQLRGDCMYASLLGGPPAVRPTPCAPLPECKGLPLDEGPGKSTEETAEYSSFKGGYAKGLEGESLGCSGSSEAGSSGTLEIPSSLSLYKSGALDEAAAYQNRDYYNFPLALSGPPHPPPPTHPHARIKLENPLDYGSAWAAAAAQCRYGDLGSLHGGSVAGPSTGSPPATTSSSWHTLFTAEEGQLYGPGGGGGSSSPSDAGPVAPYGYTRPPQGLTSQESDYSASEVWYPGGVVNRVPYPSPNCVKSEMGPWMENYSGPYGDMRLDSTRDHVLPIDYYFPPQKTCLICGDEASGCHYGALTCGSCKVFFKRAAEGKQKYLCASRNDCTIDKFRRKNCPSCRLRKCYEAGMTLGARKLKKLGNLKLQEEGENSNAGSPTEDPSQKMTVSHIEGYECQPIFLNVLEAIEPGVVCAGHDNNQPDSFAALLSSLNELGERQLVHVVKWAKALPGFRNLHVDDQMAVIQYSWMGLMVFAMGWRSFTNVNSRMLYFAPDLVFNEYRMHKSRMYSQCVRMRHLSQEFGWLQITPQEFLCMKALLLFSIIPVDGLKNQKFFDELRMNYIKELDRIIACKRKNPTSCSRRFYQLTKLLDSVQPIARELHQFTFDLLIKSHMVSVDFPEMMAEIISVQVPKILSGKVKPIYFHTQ
How it was run: (§1)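 Transcriptional activity is expressed as a percentage after 10 μM compound, given alone for agonist mode or with 10 nM DHT for antagonist mode. Data are from triplicate experiments.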

[2] = molecular target: T1, Androgen receptor (Mus musculus); assay: Agonist activity at mouse androgen receptor at 10 uM after 24 hrs by cell-based luciferase reporter gene assay relative to control; how it was run: as §1

| SMILES | inhibition [1] | Activity [2] |
| --- | --- | --- |
| COc1cc2c(cc1OC)CN(c1ccc(C(=O)Nc3ccc(C)cn3)cn1)CC2 | 67.6% | 2.8% |
| Cc1ccnc(NC(=O)c2ccc(N3CCc4ccccc4C3)nc2)c1 | 58.6% | 3.6% |
| CCOc1ccc2c(c1)CCN(c1ccc(C(=O)Nc3cccc(OC)c3)cn1)C2 | 95.6% | 4% |
| Cc1cccc(NC(=O)c2ccc(N3CCN(C)CC3)nc2)n1 | inactive | 14.1% |
| CCOc1ccc2c(c1OCc1ccccc1)CCN(c1ccc(C(=O)Nc3cccc(OC)c3)cn1)C2 | 78.6% | 0.5% |
| Cc1cccc(NC(=O)c2ccc(N3CCc4cc(OC(C)C)ccc4C3)nc2)n1 | 95.3% | 3.5% |
| COc1cc2c(cc1OC)CN(c1ccc(C(=O)Nc3cccc(C)n3)cn1)CC2 | 94.4% | 2.1% |
| CCOc1ccc2c(c1OC)CCN(c1ccc(C(=O)Nc3cccc(OC)c3)cn1)C2 | 91.4% | 1.8% |
| COc1cc2c(c(OC)c1OC)CCN(c1ccc(C(=O)Nc3cccc(C)n3)cn1)C2 | 89.1% | 0.8% |
| Cc1ccccc1N(C)C(=O)c1ccc(N2CCc3ccccc3C2)nc1 | 48.2% | 11.7% |
| COc1cc2c(cc1OC)CN(c1ccc(C(=O)Nc3ccccn3)cn1)CC2 | 84.5% | 2.5% |
| COc1cccc(NC(=O)c2ccc(N3CCc4c(ccc(OC)c4OC)C3)nc2)c1 | 96.6% | 3.9% |
| O=C(Nc1ccccc1)c1ccc(C(=O)N2CCc3ccccc3C2)nc1 | 33.1% | 7.8% |
| O=C(Nc1ccccn1)c1ccc(C(=O)N2CCc3ccccc3C2)nc1 | 4.5% | 15% |
| Cc1cccc(NC(=O)c2ccc(N3CCCCC3)nc2)n1 | 65.7% | 6.8% |
| CCOc1ccc2c(c1OC)CCN(c1ccc(C(=O)Nc3cccc(C)n3)cn1)C2 | 91% | 1.7% |
| COc1ccccc1N(C)C(=O)c1ccc(N2CCc3ccccc3C2)nc1 | 48.8% | 9% |
| COc1cccc(NC(=O)c2ccc(N3CCc4cc(OC)ccc4C3)nc2)c1 | 95.7% | 3.1% |
| CCOc1c(Cl)c(Cl)c2c(c1OCC)CCN(c1ccc(C(=O)Nc3cccc(C)n3)cn1)C2 | 30.5% | 2.6% |
| O=C(Nc1ccccc1)c1ccc(N2CCc3ccccc3C2)nc1 | 68.9% | 8.7% |
| COc1ccc(CNC(=O)c2ccc(N3CCCCC3)nc2)cc1 | 19.4% | 11.1% |
| Cc1ccnc(NC(=O)c2ccc(Cl)nc2)c1 | inactive | 6.4% |
| COc1cccc(NC(=O)c2ccc(N3CCc4ccccc4C3)nc2)c1 | 80.4% | 13.6% |
| O=C(Nc1ccccn1)c1ccc(Cl)nc1 | inactive | 4.9% |
| Cc1cccc(NC(=O)c2ccc(N3CCc4cc(OCc5ccccc5)ccc4C3)nc2)n1 | 61.3% | 4.5% |
| O=C(Nc1ccc(F)cc1)c1ccc(N2CCc3ccccc3C2)nc1 | 65.1% | 7.1% |
| CCOc1ccc2c(c1OCc1ccccc1)CCN(c1ccc(C(=O)N(C)c3cccc(C)n3)cn1)C2 | 77.5% | 1.6% |
| Cc1ccc(NC(=O)c2ccc(Cl)nc2)nc1 | 43.1% | 4.9% |
| Cc1cccnc1NC(=O)c1ccc(N2CCc3ccccc3C2)nc1 | 64.1% | 5% |

Second part, the compound after the results:

| inhibition [1] | Activity [2] | SMILES |
| --- | --- | --- |
| 60.9% | 3.1% | COc1cc2c(cc1OC)CN(c1ccc(C(=O)Nc3ncccc3C)cn1)CC2 |
| 86.4% | 5.6% | O=C(Nc1ccccn1)c1ccc(N2CCc3ccccc3C2)nc1 |
| 27.5% | 9.4% | O=C(Nc1ncccn1)c1ccc(N2CCc3ccccc3C2)nc1 |
| 0.6% | 3.8% | Cc1cccnc1NC(=O)c1ccc(Cl)nc1 |
| 94.9% | 4% | COc1ccc2c(c1)CCN(c1ccc(C(=O)Nc3cccc(C)n3)cn1)C2 |
| 86.9% | 5.2% | COc1ccc2c(c1)CCN(c1ccc(C(=O)Nc3ccc(C)cn3)cn1)C2 |
| 32.5% | 12.1% | Cc1ccnc(N(C)C(=O)c2ccc(N3CCc4ccccc4C3)nc2)c1 |
| 46.4% | 12.5% | COc1cccc(N(C)C(=O)c2ccc(N3CCc4ccccc4C3)nc2)c1 |
| 79.6% | 7.2% | COc1ccc(NC(=O)c2ccc(N3CCc4ccccc4C3)nc2)cn1 |
| 92.9% | 0.6% | CCOc1ccc2c(c1OCc1ccccc1)CCN(c1ccc(C(=O)Nc3cccc(C)n3)cn1)C2 |
| 49.7% | 10.4% | Cc1ccccc1NC(=O)c1ccc(N2CCc3ccccc3C2)nc1 |
| 90.2% | 3% | Cc1ccc(NC(=O)c2ccc(N3CCc4ccccc4C3)nc2)nc1 |
| 87.9% | 0.4% | CCOc1ccc2c(c1OCC)CCN(c1ccc(C(=O)Nc3cccc(OC)c3)cn1)C2 |
| 86.4% | 1% | CCOc1c(Cl)c(Cl)c2c(c1OCc1ccccc1)CCN(c1ccc(C(=O)Nc3cccc(C)n3)cn1)C2 |
| 88.3% | 1% | CCOc1ccc2c(c1OCC)CCN(c1ccc(C(=O)Nc3cccc(C)n3)cn1)C2 |
| 88.3% | 2.7% | COc1cc2c(cc1OC)CN(c1ccc(C(=O)Nc3cc(C)ccn3)cn1)CC2 |
| 58.2% | 9% | COc1ccc(CNC(=O)c2ccc(N3CCc4ccccc4C3)nc2)cc1 |
| 59% | 7.4% | COc1ccccc1NC(=O)c1ccc(N2CCc3ccccc3C2)nc1 |
| 57.4% | 9.7% | O=C(Nc1nccs1)c1ccc(N2CCc3ccccc3C2)nc1 |
